ChEMBL document CHEMBL1250503, “Stereoselective synthesis and biological evaluation of (R)-rugulactone, (6R)-((4R)-hydroxy-6-phenyl-hex-2-enyl)-5,6-dihydro-pyran-2-one and its 4S epimer” (2010)
Converted amounts (≈) assume the structure as drawn.

Assays:
Format in all cases: functional
Bacillus subtilis = experiment: Antibacterial activity against Bacillus subtilis MTCC 441 by broth dilution method
Method in brief: (§1)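 Broth dilution per National Committee for Clinical Laboratory (NCCL) standards against a bacterial panel. The read-out is the minimum inhibitory concentration (MIC).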

Staphylococcus aureus = experiment: Antibacterial activity against Staphylococcus aureus MTCC 96 by broth dilution method; method in brief: as §1
[1] = test system: Staphylococcus epidermidis; experiment: Antibacterial activity against Staphylococcus epidermidis MTCC 437 by broth dilution method; method in brief: as §1
Escherichia coli = experiment: Antibacterial activity against Escherichia coli MTCC 443 by broth dilution method; method in brief: as §1
Pseudomonas aeruginosa = experiment: Antibacterial activity against Pseudomonas aeruginosa MTCC 741 by broth dilution method; method in brief: as §1
Klebsiella pneumoniae = experiment: Antibacterial activity against Klebsiella pneumoniae MTCC 39 by broth dilution method; method in brief: as §1
Rhizopus arrhizus [2] = experiment: Antifungal activity against Rhizopus oryzae MTCC 262 at 30 ug/ml after 24 to 96 hrs by agar cup diffusion method; conditions: read-out: DIZ
Method in brief: (§2)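 Agar cup diffusion on autoclaved Potato Dextrose Agar. 0.5 ml of 24 h old test-organism culture was spread over the solidified agar, and 6 mm cups were bored. Compounds were dissolved in DMSO and added to the cups at two concentrations. A clotrimazole control was included. Plates were held at room temperature for 24–96 h, and inhibition zone diameters were measured.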

Aspergillus niger [3] = experiment: Antifungal activity against Aspergillus niger MTCC 1344 at 30 ug/ml after 24 to 96 hrs by agar cup diffusion method; conditions: read-out: DIZ; method in brief: as §2
Candida albicans [4] = experiment: Antifungal activity against Candida albicans MTCC 227 at 30 ug/ml after 24 to 96 hrs by agar cup diffusion method; conditions: read-out: DIZ; method in brief: as §2
Saccharomyces cerevisiae [5] = experiment: Antifungal activity against Saccharomyces cerevisiae MTCC 171 at 30 ug/ml after 24 to 96 hrs by agar cup diffusion method; conditions: read-out: DIZ; method in brief: as §2
Rhizopus arrhizus [6] = experiment: Antifungal activity against Rhizopus oryzae MTCC 262 at 100 ug/ml after 24 to 96 hrs by agar cup diffusion method; conditions: read-out: DIZ; method in brief: as §2
Aspergillus niger [7] = experiment: Antifungal activity against Aspergillus niger MTCC 1344 at 100 ug/ml after 24 to 96 hrs by agar cup diffusion method; conditions: read-out: DIZ; method in brief: as §2
Candida albicans [8] = experiment: Antifungal activity against Candida albicans MTCC 227 at 100 ug/ml after 24 to 96 hrs by agar cup diffusion method; conditions: read-out: DIZ; method in brief: as §2
Saccharomyces cerevisiae [9] = experiment: Antifungal activity against Saccharomyces cerevisiae MTCC 171 at 100 ug/ml after 24 to 96 hrs by agar cup diffusion method; conditions: read-out: DIZ; method in brief: as §2

Row | Structure (SMILES) | MIC (Bacillus subtilis) [µg/mL] | MIC (Staphylococcus aureus) [µg/mL] | MIC [1] [µg/mL] | MIC (Escherichia coli) [µg/mL] | MIC (Pseudomonas aeruginosa) [µg/mL] | MIC (Klebsiella pneumoniae) [µg/mL] | zone of inhibition at 30 µg/mL (Rhizopus arrhizus [2]) [mm] | zone of inhibition at 30 µg/mL (Aspergillus niger [3]) [mm] | zone of inhibition at 30 µg/mL (Candida albicans [4]) [mm] | zone of inhibition at 30 µg/mL (Saccharomyces cerevisiae [5]) [mm] | zone of inhibition at 100 µg/mL (Rhizopus arrhizus [6]) [mm] | zone of inhibition at 100 µg/mL (Aspergillus niger [7]) [mm] | zone of inhibition at 100 µg/mL (Candida albicans [8]) [mm] | zone of inhibition at 100 µg/mL (Saccharomyces cerevisiae [9]) [mm]
1 | O=C1C=CC[C@@H](C/C=C/[C@H](O)CCc2ccccc2)O1 | 100 (≈ 367 µM) | 50 (≈ 184 µM) | 50 (≈ 184 µM) | 100 (≈ 367 µM) | 25 (≈ 91.8 µM) | 100 (≈ 367 µM) | 12 | 11 | 8 | 8 | 14 | 14 | 10 | 11
2 | O=C1C=CC[C@@H](C/C=C/[C@@H](O)CCc2ccccc2)O1 | 50 (≈ 184 µM) | 100 (≈ 367 µM) | 100 (≈ 367 µM) | 100 (≈ 367 µM) | 50 (≈ 184 µM) | 100 (≈ 367 µM) | 12 | 9 | 9 | 8 | 16 | 12 | 8 | 10
3 | Clc1ccccc1C(c1ccccc1)(c1ccccc1)n1ccnc1 [CLOTRIMAZOLE] |  |  |  |  |  |  | 21 | 18 | 22 | 23 |  |  |  | 

Continued, in another order:

Row | MIC (Bacillus subtilis) [µg/mL] | MIC (Staphylococcus aureus) [µg/mL] | MIC [1] [µg/mL] | MIC (Escherichia coli) [µg/mL] | MIC (Pseudomonas aeruginosa) [µg/mL] | MIC (Klebsiella pneumoniae) [µg/mL] | Structure (SMILES) | zone of inhibition at 30 µg/mL (Rhizopus arrhizus [2]) [mm] | zone of inhibition at 30 µg/mL (Aspergillus niger [3]) [mm] | zone of inhibition at 30 µg/mL (Candida albicans [4]) [mm] | zone of inhibition at 30 µg/mL (Saccharomyces cerevisiae [5]) [mm] | zone of inhibition at 100 µg/mL (Rhizopus arrhizus [6]) [mm] | zone of inhibition at 100 µg/mL (Aspergillus niger [7]) [mm] | zone of inhibition at 100 µg/mL (Candida albicans [8]) [mm] | zone of inhibition at 100 µg/mL (Saccharomyces cerevisiae [9]) [mm]
4 | 100 (≈ 420 µM) | 50 (≈ 210 µM) | 50 (≈ 210 µM) | 25 (≈ 105 µM) | 100 (≈ 420 µM) | 50 (≈ 210 µM) | O=C1CN(/N=C/c2ccc([N+](=O)[O-])o2)C(=O)N1 [NITROFURANTOIN] |  |  |  |  |  |  |  | 
5 | 1.56 (≈ 4.67 µM) | 1.56 (≈ 4.67 µM) | 1.56 (≈ 4.67 µM) |  |  |  | CC1(C)S[C@@H]2[C@H](NC(=O)Cc3ccccc3)C(=O)N2[C@H]1C(=O)O [PENICILLIN G] |  |  |  |  |  |  |  | 
6 | 100 (≈ 370 µM) | 50 (≈ 185 µM) | 50 (≈ 185 µM) | 50 (≈ 185 µM) | 12.5 (≈ 46.2 µM) | 25 (≈ 92.5 µM) | O=C(/C=C/C[C@@H]1CC=CC(=O)O1)CCc1ccccc1 [R-RUGULACTONE] | 11 | 14 | 7 | 7 | 12 | 16 | 8 | 8
7 |  |  |  | 1.56 (≈ 2.69 µM) | 1.56 (≈ 2.69 µM) | 1.56 (≈ 2.69 µM) | CN[C@@H]1[C@H](O[C@H]2[C@H](O[C@H]3[C@H](O)[C@@H](O)[C@H](N=C(N)N)[C@@H](O)[C@@H]3N=C(N)N)O[C@@H](C)[C@]2(O)C=O)O[C@@H](CO)[C@H](O)[C@H]1O [STREPTOMYCIN] |  |  |  |  |  |  |  | 
